C2C12 statin: suppressors of simvastatin-induced myotoxicity in C2C12 myotubes. ATP luminescence, 48 h; scaled: DMSO 0, geranylgeraniol control 100. rescue of ATP level, % at 7.49 µM. hit rate 0.78% among 330,000;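 active = mean ATP rescue above about 67%, or every replicate alone reaching that limit, limit read from the data, passing the limit was not always enough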;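 also: myotubes were challenged with 10 µM simvastatin during compound exposure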
E-selectin induc: E-selectin induction on HUVECs. P16581. HUVEC E-selectin immunofluorescence imaging; normalized: neutral wells 0, TNF-alpha wells 100. activation, % at 7.58 µM. hit rate 0.37% among 260,000;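 active = mean E-selectin-positive cell signal at least 10% of the positive control, reached in at least 60% of replicates, without over 20% cell loss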
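assay system = HUVEC, human umbilical vein endothelial cells | input = 3,000 HUVEC seeded per well | medium = EGM-2 growth medium on 0.1% gelatin-coated wells | dosing = one compound dose added by pin transfer | signal = immunofluorescence imaging | read-out basis = % PE-positive cells | control set = TNF-alpha, DMSO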
Ecoli rRNA inh: selective bacterial rRNA inhibition in E. coli; GFP signal change (wild-type ribosome), % (no concentration beside the values); hit rate 1.6% among 350,000; E. coli WT GFP vs humanized-ribosome RFP mutants, fluorescence, 24 h; stronger effect = lower value; DMSO median 0, no signal -100;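 active = significant combined selectivity score with lowered wild-type GFP, culture density cut under 30%, mutant RFP and density less affected; inactive = any of these conditions unmet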
FGF22 binding: shifts melting point of recombinant human FGF22; Q9HCT0; recombinant FGF22 thermal shift, SYPRO orange fluorescence; percent of sucrose octasulfate shift, DMSO zero; activity (Tm shift, normalised), % at 9.99 µM; hit rate 1.5% among 340,000; AID 651658;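 active = mean Tm shift, scaled 0 neutral to 100 positive control, at about 1.3% or above, every replicate too, limit read from the data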
Target sequence (Q9HCT0 whole entry, looked up): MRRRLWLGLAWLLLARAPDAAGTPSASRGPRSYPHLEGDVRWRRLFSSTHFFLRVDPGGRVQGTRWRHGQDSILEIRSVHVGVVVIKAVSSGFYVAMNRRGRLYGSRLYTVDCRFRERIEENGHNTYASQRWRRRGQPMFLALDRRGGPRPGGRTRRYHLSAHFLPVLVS
SIRT5 block: inhibitors of human sirtuin-5 desuccinylase; Q9NXA8; inhibition, % at 15 µM; Purified SirT5, succinyl-peptide AMC, trypsin-coupled fluorescence; hit rate 1.1% among 330,000; in the data active = inhibition above about 15%
Target sequence (Q9NXA8 whole entry, looked up): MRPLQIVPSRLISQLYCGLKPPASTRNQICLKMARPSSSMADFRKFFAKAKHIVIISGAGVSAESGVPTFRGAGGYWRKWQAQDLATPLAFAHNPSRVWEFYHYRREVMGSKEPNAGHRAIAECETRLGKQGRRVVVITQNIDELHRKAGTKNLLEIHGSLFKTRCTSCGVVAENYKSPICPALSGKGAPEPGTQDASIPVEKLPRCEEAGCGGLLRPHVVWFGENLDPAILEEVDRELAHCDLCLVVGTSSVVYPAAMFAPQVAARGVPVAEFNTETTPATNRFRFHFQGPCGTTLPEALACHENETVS
FN deposit inh: fibronectin deposition inhibition. AH1F fibroblasts, Alexa488-fibronectin deposition fluorescence, overnight. inhibition, % at 12.6 µM. hit rate 0.086% among 350,000;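 active = mean inhibition across replicates of 30% or more, regardless of how many single replicates reach that level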
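Test system: AH1F fibroblast monolayer depositing Alexa488-labelled fibronectin into matrix. Input: 10000 cells per well. Technique: fluorescence, ex 485 nm, em 525 nm. Buffer or medium: DMEM plus 2% serum, read in PBS. Timing: 1 h cell adhesion before compound, then overnight fibronectin incubation. Compound: single dose, pinned. Read-out basis: inhibition from reduced deposited-fibronectin fluorescence.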
Large screens that a line does not name were inactive; ! = a repeat was not active. Sampled rows, rich in hits. Any-hit rate of the full collection: about 4%.

C[C@H]1CN([C@@H](C)CO)C(=O)c2cc(NC(=O)Nc3ccccc3)ccc2O[C@@H]1CN(C)C	none (no result: FN deposit inh)
CCC(=O)N[C@@H]1CC[C@H](CC(=O)NCc2cc(F)cc(F)c2)O[C@H]1CO	none (no result: FGF22 binding)
COc1cccc(S(=O)(=O)N[C@@H]2C=C[C@H](CC(=O)NCc3ccc(Cl)cc3)O[C@@H]2CO)c1	none (no result: C2C12 statin, FN deposit inh)
C[C@@H](C(=O)N(C)C[C@@H]1OCc2ccccc2-c2ccccc2C(=O)N([C@@H](C)CO)C[C@@H]1C)c1ccccc1	none (no result: C2C12 statin)
CCc1ccc(CNC(=O)c2nn(C)c3c2CS(=O)(=O)c2ccccc2-3)cc1	FGF22 binding 68
C[C@@H]1CN([C@@H](C)CO)C(=O)c2cc(NS(=O)(=O)c3ccc(F)cc3)ccc2O[C@@H](C)CCCCO[C@H]1CN(C)Cc1ccc(C(F)(F)F)cc1	SIRT5 block 27.9 (no result: C2C12 statin)
C[C@H](O)C#Cc1ccc2c(c1)O[C@@H](CN(C)Cc1ccccc1)[C@H](C)CN([C@@H](C)CO)S2(=O)=O	none
Cc1ccc(/C=C/C(=O)N2CC(=O)Nc3ccccc32)o1	FGF22 binding 44.0 (no result: C2C12 statin, E-selectin induc)
Nc1c(/C=C2/C=CC(=O)C(O)=C2)c(=O)nc2sc(CC(=O)N3CCOCC3)nn12	SIRT5 block 34 (no result: E-selectin induc)
FC(F)Oc1ccc(NC(=S)Nc2ccc3cn[nH]c3c2)cc1	Ecoli rRNA inh -25 (no result: C2C12 statin)
Cc1noc(C)c1NC(=O)Nc1ccc2c(c1)CC(=O)N([C@H](C)CO)C[C@@H](C)[C@@H](CN(C)Cc1ccc(-c3ccccc3)cc1)O2	SIRT5 block 16 (no result: FN deposit inh)
COc1ccc2cc(CN(Cc3cccs3)Cc3nnnn3Cc3ccccc3)c(=O)[nH]c2c1	none (no result: E-selectin induc, Ecoli rRNA inh, FGF22 binding, SIRT5 block)
CCCC#Cc1ccc2c(c1)O[C@@H](CN(C)S(=O)(=O)c1cccc(OC)c1)[C@@H](C)CN([C@@H](C)CO)S2(=O)=O	E-selectin induc 97.8
Cc1cccc(NC(=S)N2CCCCCC2)c1	none (no result: C2C12 statin, Ecoli rRNA inh, FGF22 binding, SIRT5 block)
CCN1C(=O)C(C)S/C1=N\S(=O)(=O)c1ccc(Cl)s1 (configuration not stated)	C2C12 statin 135.9 (no result: E-selectin induc, Ecoli rRNA inh, FGF22 binding, SIRT5 block, FN deposit inh)
COc1ccc(S(=O)(=O)N(C)C[C@@H]2OCCCC[C@H](C)Oc3ccc(NS(=O)(=O)c4ccccc4)cc3C(=O)N([C@H](C)CO)C[C@H]2C)cc1	none (no result: C2C12 statin, E-selectin induc)
CCCNC(=O)N1C[C@H]2[C@@H](c3ccccc31)[C@H](CO)N2CC1CCCCC1	none
O=C1COc2ccc(-c3n[nH]c(=O)c4ccccc34)cc2N1	FGF22 binding 43
C[C@@]12C(=O)OC(=O)[C@]1(C)C1CCC2O1	FN deposit inh 41 (no result: Ecoli rRNA inh)
CCOC(=O)N1CCN(C(=O)Cn2nc(C)c3sc4ccccc4c3c2=O)CC1	C2C12 statin 103 (no result: E-selectin induc, Ecoli rRNA inh, FGF22 binding, SIRT5 block, FN deposit inh)
C[C@H]1CN([C@@H](C)CO)S(=O)(=O)c2ccc(C#CC3CC3)cc2O[C@@H]1CN(C)Cc1ccc(F)cc1	SIRT5 block 18.5 (no result: E-selectin induc)
CCOC(=O)c1[nH]c2ccc(OC)cc2c1NC(=O)CCN1CCCC(C)C1 (configuration not stated)	C2C12 statin 145 (no result: E-selectin induc, Ecoli rRNA inh, FGF22 binding, SIRT5 block, FN deposit inh)
Cc1cc(C)c(S(C)(=O)=O)c(NN)n1	FGF22 binding 44 (no result: C2C12 statin)
Cc1ccc(NC(=S)Nc2ccc(Cl)c(Cl)c2)c(OC(F)F)c1	Ecoli rRNA inh -41 (no result: C2C12 statin)
Cc1c(C(=O)OCC(O)=C(C#N)c2nc3ccccc3[nH]2)oc2ccc(Br)cc12	SIRT5 block 30.5 (no result: C2C12 statin)
CN(CC(=O)Nc1ccccc1Cl)C1CCCCC1	none
C[C@H]1CN([C@@H](C)CO)S(=O)(=O)c2ccc(C#CCN(C)C)cc2O[C@@H]1CN(C)Cc1ccccc1	none (no result: FN deposit inh)
C[C@H]1CCCCO[C@H](CN(C)C(=O)Nc2ccc(C(F)(F)F)cc2)[C@@H](C)CN([C@@H](C)CO)C(=O)c2cc(NC(=O)Nc3ccc(F)cc3)ccc2O1	SIRT5 block 16.8
O=C1CCC(=O)N1CCC(c1ccc(F)cc1)c1ccco1 (configuration not stated)	none (no result: E-selectin induc, FN deposit inh)
Cc1ccc(S(=O)(=O)Nc2ccc3c(c2)C(=O)N([C@@H](C)CO)C[C@H](C)[C@@H](CN(C)C(=O)NC(C)C)OCCCC[C@@H](C)O3)cc1	none (no result: C2C12 statin)
C[C@H](CO)N1C[C@H](C)[C@H](CN(C)C(=O)Nc2ccccc2)OCCCC[C@H](C)Oc2ccc(NS(=O)(=O)c3cn(C)cn3)cc2C1=O	none (no result: C2C12 statin)
C[C@H]1CN([C@@H](C)CO)S(=O)(=O)c2ccc(C#CC3CCCC3)cc2O[C@H]1CN(C)C(=O)C1CC1	none (no result: FN deposit inh)
C[C@H](CO)N1C[C@H](C)[C@@H](CN(C)S(=O)(=O)c2cccs2)Oc2ccc(NC(=O)CCC(F)(F)F)cc2C1=O	SIRT5 block 24.5!
